Measured values taken from ChEMBL document CHEMBL2331117 (J Med Chem, 2013).

Key:
[1] = molecular target: Heat shock protein HSP 90-beta (Homo sapiens, UniProt P08238); experiment: Inhibition of HSP90 (unknown origin)
Mus musculus [2] = experiment: In vivo inhibition of mTORC2-mediated phosphorylation of AKT at […] in human PC3 cells xenografted into athymic nude mouse at 100 mg/kg, po after 1 hr by Western blotting analysis relative to control; format: functional; conditions: PC-3, 1 h
Procedure, shortened: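 Human PC-3 cells were implanted subcutaneously into the hindflank of male nude mice aged 5−8 weeks, at 3 × 10^6 cells (passages 10−14, >95% viability) in ice-cold HBSS. At a tumor size of 200−500 mg, mice got one oral 100 mg/kg dose. Tumors were taken at 1, 4, 8, 16, 24 and 32 h. Lysates (n = 5 per group) were pooled, and phospho-AKT (T308) was read by Western blot, normalized to α-tubulin.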

[3] = Tmax in Beagle dog at 3 mg/kg, po; format: ADME, organism-based, Canis lupus familiaris; set-up: dose 3 mg/kg, route oral; conditions: in vivo
[4] = Cmax in cynomolgus monkey at 3 mg/kg, po; format: ADME, organism-based, Macaca fascicularis; set-up: dose 3 mg/kg, route oral; conditions: in vivo
Procedure, shortened: (§1)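 Single-dose PK: female athymic nude mice (10 mg/kg), female CD rats and male beagle dogs (3 mg/kg), male cynomolgus monkeys (3 mg/kg), given iv and by oral gavage. Solution in EPW (5% ethanol/45% PEG400/water), with 1:2 HCl (m/m) for mouse, rat and dog and 1:1.5 HCl (m/m) for monkey. Plasma levels followed over 24 h.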

[5] = Drug uptake in tumor of athymic mouse xenografted with human MCF7 cells at 100 mg/kg, po after 24 hrs; format: ADME, organism-based, Neoplasm; set-up: dose 100 mg/kg, route oral; conditions: in vivo, BLD = below limit of detection
[6] = molecular target: Hepatocyte growth factor receptor (Homo sapiens, UniProt P08581); experiment: Inhibition of MET (unknown origin)
[7] = Cmax in Beagle dog at 3 mg/kg, po; format: ADME, organism-based, Canis lupus familiaris; set-up: dose 3 mg/kg, route oral; conditions: in vivo; procedure, shortened: as §1
Mus musculus [8] = experiment: In vivo inhibition of mTORC1-mediated phosphorylation of p70S6K at […] in human PC3 cells xenografted into athymic nude mouse at 100 mg/kg, po after 24 hrs by Western blotting analysis relative to control; format: functional; conditions: PC-3, 24 h
Procedure, shortened: (§2)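 PC-3 cells grown in DMEM with 20% FBS were implanted subcutaneously at 3 × 10^6 cells in ice-cold HBSS into the hindflank of 5−8 week old male nude mice. At tumor size 200−500 mg, mice received a single oral dose of 100 mg/kg. Plasma and tumors were collected at 1, 4, 8, 16, 24 and 32 h. Tumor lysates from each group (n = 5) were pooled. Phospho-proteins were quantified by Western blot and normalized to α-tubulin.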

[9] = Oral bioavailability in Beagle dog at 3 mg/kg; format: ADME, organism-based, Canis lupus familiaris; conditions: in vivo
Procedure, shortened: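 For single-dose PK, compound was given intravenously and by oral gavage as a solution in EPW (5% ethanol/45% PEG400/water + 1:2 HCl m/m). Doses were 10 mg/kg in female athymic nude mice and 3 mg/kg in female CD rats and male beagle dogs.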

[10] = molecular target: Phosphatidylinositol 4,5-bisphosphate 3-kinase catalytic subunit gamma isoform (Homo sapiens, UniProt P48736); experiment: Inhibition of PI3Kgamma (unknown origin)
[11] = Clearance in Beagle dog at 3 mg/kg, iv; format: ADME, organism-based, Canis lupus familiaris; set-up: dose 3 mg/kg, route intravenous; conditions: in vivo; procedure, shortened: as §1
Mus musculus [12] = experiment: In vivo inhibition of mTORC1-mediated phosphorylation of pS6 at (serine 240/244) in human PC3 cells xenografted into athymic nude mouse at 100 mg/kg, po after 1 hr by Western blotting analysis relative to control; format: functional; conditions: PC-3, 1 h; procedure, shortened: as §2
Cytochrome P450 2D6 = Cytochrome P450 2D6 (Homo sapiens, UniProt P10635); experiment: Inhibition of CYP2D6 (unknown origin); format: ADME
[13] = Cmax in cynomolgus monkey at 3 mg/kg, iv; format: ADME, organism-based, Macaca fascicularis; set-up: dose 3 mg/kg, route intravenous; conditions: in vivo; procedure, shortened: as §1
Mus musculus [14] = experiment: In vivo inhibition of mTORC1-mediated phosphorylation of p70S6K at […] in human PC3 cells xenografted into athymic nude mouse at 100 mg/kg, po after 1 hr by Western blotting analysis relative to control; format: functional; conditions: PC-3, 1 h; procedure, shortened: as §2
[15] = molecular target: Phosphatidylinositol 3-kinase catalytic subunit type 3 (Homo sapiens, UniProt Q8NEB9); experiment: Inhibition of VPS34 (unknown origin)
Mus musculus [16] = experiment: In vivo inhibition of mTORC1-mediated phosphorylation of pS6 at (serine 240/244) in human MCF7 cells xenografted into athymic nude mouse at 100 mg/kg, po after 32 hrs by Western blotting analysis relative to control; format: functional; conditions: MCF7, 32 h
Procedure, shortened: (§3)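 MCF-7 cells (DMEM, 10% FBS) were implanted subcutaneously at 5 × 10^6 cells in 50% cold HBSS/50% growth-factor-reduced matrigel into the hindflank of 5−8 week old female nude mice. At tumor size 40−150 mg, mice received a single oral dose of 100 mg/kg. Tumor lysates were pooled per group. Phospho-AKT (S473, T308), p70S6K (T389), S6 (S240/244) and 4E-BP1 (T37/46) were measured by Western blot normalized to α-tubulin.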

Mus musculus [17] = experiment: In vivo inhibition of mTORC1-mediated phosphorylation of 4EBP1 at ([…]) in human MCF7 cells xenografted into athymic nude mouse at 100 mg/kg, po after 4 hrs by Western blotting analysis relative to control; format: functional; conditions: MCF7, 4 h; procedure, shortened: as §3
[18] = Cmax in athymic nude mouse at 10 mg/kg, po; format: ADME, organism-based; set-up: dose 10 mg/kg, route oral; conditions: in vivo; procedure, shortened: as §1
Mus musculus [19] = experiment: In vivo inhibition of mTORC1-mediated phosphorylation of 4EBP1 at ([…]) in human MCF7 cells xenografted into athymic nude mouse at 100 mg/kg, po after 16 hrs by Western blotting analysis relative to control; format: functional; conditions: MCF7, 16 h
[20] = Drug uptake in tumor of athymic mouse xenografted with human MCF7 cells at 100 mg/kg, po after 16hrs; format: ADME, organism-based, Neoplasm; set-up: dose 100 mg/kg, route oral; conditions: read-out: Drug uptake
Mus musculus [21] = experiment: In vivo inhibition of mTORC2-mediated phosphorylation of AKT at serine 473 in human MCF7 cells xenografted into athymic nude mouse at 100 mg/kg, po after 24 hrs by Western blotting analysis relative to control; format: functional; conditions: MCF7, 24 h; procedure, shortened: as §3
[22] = molecular target: Vascular endothelial growth factor receptor 1 (Homo sapiens, UniProt P17948); experiment: Inhibition of FLT1 (unknown origin)
[23] = molecular target: Serine/threonine-protein kinase Chk1 (Homo sapiens, UniProt O14757); experiment: Inhibition of CHK1 (unknown origin)
[24] = Plasma concentration in mouse at 100 mg/kg, po after 1 hr; format: ADME, organism-based; set-up: dose 100 mg/kg, route oral
[25] = AUC (0 to infinity) in CD rat at 3 mg/kg, iv; format: ADME, organism-based; set-up: time infinity, dose 3 mg/kg, route intravenous; conditions: plasma; procedure, shortened: as §1
Mus musculus [26] = experiment: In vivo inhibition of mTORC1-mediated phosphorylation of p70S6K at […] in human MCF7 cells xenografted into athymic nude mouse at 100 mg/kg, po after 16 hrs by Western blotting analysis relative to control; format: functional; conditions: MCF7, 16 h; procedure, shortened: as §3
[27] = Drug uptake in tumor of athymic mouse xenografted with human MCF7 cells at 100 mg/kg, po after 4 hrs; format: ADME, organism-based, Neoplasm; set-up: dose 100 mg/kg, route oral; conditions: read-out: Drug uptake
Mus musculus [28] = experiment: In vivo inhibition of mTORC2-mediated phosphorylation of AKT at […] in human MCF7 cells xenografted into athymic nude mouse at 100 mg/kg, po after 1 hr by Western blotting analysis relative to control; format: functional; conditions: MCF7, 1 h; procedure, shortened: as §3
[29] = Drug uptake in tumor of athymic mouse xenografted with human MCF7 cells at 100 mg/kg, po after 32 hrs; format: ADME, organism-based, Neoplasm; set-up: dose 100 mg/kg, route oral; conditions: read-out: Drug uptake
[30] = Clearance in CD rat at 3 mg/kg, iv; format: ADME, organism-based; set-up: dose 3 mg/kg, route intravenous; conditions: in vivo; procedure, shortened: as §1

Vascular endothelial growth factor receptor 1, sequence (P17948 whole entry): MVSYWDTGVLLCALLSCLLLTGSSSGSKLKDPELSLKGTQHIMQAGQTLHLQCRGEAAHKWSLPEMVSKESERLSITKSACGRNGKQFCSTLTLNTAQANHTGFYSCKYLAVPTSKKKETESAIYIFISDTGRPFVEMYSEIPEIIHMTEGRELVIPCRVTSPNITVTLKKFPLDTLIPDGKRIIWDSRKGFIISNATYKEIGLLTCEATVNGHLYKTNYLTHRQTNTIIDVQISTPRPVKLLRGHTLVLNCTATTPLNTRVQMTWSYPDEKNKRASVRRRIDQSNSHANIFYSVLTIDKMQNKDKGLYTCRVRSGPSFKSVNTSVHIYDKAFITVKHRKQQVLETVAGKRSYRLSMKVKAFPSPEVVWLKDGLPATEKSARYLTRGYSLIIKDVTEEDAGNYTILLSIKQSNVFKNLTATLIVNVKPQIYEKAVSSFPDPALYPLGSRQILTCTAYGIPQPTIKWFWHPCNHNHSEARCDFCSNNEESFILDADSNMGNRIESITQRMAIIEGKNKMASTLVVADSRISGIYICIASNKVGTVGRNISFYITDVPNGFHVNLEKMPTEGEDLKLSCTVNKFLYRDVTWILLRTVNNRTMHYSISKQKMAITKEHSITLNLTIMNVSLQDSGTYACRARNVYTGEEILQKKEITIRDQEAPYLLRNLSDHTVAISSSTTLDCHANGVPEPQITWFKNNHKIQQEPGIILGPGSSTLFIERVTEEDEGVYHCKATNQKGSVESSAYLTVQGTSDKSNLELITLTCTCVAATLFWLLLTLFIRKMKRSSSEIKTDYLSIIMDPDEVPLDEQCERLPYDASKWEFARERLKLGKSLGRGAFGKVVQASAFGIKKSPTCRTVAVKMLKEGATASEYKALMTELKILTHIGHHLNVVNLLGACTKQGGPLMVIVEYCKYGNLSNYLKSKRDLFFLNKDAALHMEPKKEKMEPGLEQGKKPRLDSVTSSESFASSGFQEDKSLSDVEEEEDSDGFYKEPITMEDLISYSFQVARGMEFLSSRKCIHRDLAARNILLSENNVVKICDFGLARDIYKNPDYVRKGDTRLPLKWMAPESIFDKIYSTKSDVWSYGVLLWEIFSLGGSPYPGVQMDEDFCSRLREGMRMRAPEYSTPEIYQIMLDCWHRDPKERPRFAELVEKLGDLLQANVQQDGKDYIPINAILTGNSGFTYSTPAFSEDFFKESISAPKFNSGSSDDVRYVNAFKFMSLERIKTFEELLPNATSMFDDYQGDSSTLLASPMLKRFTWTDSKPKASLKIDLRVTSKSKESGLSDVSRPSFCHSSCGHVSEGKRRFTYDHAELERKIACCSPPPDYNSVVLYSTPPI
Hepatocyte growth factor receptor, sequence (P08581 whole entry): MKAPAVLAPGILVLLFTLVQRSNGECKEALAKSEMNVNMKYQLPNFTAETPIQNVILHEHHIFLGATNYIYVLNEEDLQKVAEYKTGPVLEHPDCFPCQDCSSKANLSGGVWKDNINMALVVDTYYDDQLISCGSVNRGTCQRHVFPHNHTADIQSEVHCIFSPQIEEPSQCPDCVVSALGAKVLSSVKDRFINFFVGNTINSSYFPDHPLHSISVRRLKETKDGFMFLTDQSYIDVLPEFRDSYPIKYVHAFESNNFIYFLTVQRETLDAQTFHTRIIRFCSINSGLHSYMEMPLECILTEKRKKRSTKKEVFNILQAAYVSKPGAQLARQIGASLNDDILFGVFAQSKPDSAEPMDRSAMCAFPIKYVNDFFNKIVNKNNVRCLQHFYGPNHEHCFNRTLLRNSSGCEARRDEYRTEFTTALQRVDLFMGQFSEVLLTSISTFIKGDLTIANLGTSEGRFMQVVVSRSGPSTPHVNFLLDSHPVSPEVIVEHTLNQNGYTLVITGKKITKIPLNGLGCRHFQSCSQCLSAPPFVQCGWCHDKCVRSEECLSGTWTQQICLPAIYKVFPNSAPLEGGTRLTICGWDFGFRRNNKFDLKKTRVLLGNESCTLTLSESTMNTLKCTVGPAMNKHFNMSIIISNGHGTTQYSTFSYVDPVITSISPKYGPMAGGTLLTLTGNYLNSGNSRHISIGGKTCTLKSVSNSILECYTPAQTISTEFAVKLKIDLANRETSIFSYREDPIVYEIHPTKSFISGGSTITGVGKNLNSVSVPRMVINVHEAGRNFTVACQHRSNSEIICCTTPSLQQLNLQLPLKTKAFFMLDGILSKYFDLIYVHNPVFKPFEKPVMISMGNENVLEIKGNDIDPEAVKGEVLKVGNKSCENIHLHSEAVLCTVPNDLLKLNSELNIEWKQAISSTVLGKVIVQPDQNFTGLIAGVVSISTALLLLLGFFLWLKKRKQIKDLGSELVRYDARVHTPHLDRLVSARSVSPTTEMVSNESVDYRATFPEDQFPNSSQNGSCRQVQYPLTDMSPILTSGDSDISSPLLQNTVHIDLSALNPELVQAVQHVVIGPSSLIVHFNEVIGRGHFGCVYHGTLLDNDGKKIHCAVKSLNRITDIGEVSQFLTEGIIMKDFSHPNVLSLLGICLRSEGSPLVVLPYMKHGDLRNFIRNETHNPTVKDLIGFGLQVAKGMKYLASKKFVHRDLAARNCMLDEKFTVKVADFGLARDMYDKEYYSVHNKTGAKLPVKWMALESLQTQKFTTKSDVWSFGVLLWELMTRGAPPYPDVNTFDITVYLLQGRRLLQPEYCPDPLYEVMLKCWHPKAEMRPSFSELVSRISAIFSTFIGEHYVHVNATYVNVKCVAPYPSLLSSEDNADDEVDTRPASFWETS
Serine/threonine-protein kinase Chk1, sequence (O14757 whole entry): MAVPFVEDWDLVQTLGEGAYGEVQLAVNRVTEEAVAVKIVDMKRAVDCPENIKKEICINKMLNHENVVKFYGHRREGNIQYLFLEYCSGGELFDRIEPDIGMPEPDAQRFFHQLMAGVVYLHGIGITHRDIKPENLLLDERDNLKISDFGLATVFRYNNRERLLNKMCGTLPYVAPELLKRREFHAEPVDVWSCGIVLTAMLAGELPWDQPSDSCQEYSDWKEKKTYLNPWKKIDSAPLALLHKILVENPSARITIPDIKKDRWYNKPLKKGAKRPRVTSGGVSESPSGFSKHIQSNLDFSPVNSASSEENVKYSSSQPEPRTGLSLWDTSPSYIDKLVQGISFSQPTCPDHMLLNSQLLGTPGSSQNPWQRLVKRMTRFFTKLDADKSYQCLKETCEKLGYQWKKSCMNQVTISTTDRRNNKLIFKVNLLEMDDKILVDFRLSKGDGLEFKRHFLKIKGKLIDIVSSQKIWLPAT
Phosphatidylinositol 4,5-bisphosphate 3-kinase catalytic subunit gamma isoform, sequence (P48736 whole entry, canonical isoform): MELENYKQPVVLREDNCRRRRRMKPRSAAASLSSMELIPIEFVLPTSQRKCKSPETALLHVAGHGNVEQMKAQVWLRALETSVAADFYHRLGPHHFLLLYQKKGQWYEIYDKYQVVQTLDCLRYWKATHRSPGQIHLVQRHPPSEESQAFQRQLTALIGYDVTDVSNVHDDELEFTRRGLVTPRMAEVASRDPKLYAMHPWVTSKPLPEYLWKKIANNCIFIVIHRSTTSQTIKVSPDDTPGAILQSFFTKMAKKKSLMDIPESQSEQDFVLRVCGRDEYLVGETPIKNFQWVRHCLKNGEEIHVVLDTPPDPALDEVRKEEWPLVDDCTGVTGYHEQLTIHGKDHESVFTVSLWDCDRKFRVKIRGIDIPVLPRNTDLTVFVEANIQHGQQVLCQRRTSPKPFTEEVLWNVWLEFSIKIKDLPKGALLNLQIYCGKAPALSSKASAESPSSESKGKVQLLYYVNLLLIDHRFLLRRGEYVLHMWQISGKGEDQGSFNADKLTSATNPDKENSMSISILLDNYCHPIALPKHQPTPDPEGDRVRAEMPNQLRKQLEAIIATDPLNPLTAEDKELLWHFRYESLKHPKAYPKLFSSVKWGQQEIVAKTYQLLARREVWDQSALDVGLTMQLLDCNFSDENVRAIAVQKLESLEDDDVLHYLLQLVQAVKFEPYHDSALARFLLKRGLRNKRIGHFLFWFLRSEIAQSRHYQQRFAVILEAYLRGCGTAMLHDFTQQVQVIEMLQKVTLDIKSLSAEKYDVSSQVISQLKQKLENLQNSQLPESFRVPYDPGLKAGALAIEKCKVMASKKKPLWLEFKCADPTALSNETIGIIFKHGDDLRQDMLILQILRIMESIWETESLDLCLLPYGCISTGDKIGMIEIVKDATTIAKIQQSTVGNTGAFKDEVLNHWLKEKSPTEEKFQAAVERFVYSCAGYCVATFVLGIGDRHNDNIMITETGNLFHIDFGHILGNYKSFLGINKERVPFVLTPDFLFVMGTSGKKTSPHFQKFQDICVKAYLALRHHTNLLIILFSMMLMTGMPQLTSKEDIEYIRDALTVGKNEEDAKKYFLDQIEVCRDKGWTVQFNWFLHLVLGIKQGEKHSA
Heat shock protein HSP 90-beta, sequence (P08238 whole entry): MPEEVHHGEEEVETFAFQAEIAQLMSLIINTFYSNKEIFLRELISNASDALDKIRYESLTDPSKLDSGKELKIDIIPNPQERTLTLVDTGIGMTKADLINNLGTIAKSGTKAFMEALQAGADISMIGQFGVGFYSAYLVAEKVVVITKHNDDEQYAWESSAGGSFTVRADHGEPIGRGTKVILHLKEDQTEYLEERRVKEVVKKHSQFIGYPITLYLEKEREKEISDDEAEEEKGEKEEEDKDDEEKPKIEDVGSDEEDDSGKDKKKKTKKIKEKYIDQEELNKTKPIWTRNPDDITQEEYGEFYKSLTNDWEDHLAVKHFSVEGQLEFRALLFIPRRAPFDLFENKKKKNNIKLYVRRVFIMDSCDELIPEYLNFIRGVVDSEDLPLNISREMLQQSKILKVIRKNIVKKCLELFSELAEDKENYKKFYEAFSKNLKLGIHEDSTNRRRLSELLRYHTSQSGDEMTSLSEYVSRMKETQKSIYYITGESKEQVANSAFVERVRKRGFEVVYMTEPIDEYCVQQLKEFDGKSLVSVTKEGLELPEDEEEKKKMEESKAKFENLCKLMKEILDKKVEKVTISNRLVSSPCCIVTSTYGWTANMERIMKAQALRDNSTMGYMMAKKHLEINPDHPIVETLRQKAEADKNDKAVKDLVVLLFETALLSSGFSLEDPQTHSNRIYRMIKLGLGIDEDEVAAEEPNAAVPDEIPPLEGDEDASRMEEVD

Compound: Cc1c(C(=O)N2CCOc3ccc(-c4ccc(N)nc4)cc3C2)ccc(S(C)(=O)=O)c1F
- IC50 [1]: > 3.5 µM
- inhibition in vivo at 100 mg/kg (Mus musculus [2]): -24%
- Tmax [3]: 1 h
- Cmax [4]: 250 nM
- Drug uptake [5]: BLD
- IC50 [6]: > 3.5 µM
- Cmax [7]: 1660 nM
- inhibition in vivo at 100 mg/kg (Mus musculus [8]): 11%
- bioavailability [9]: 69.6%
- IC50 [10]: > 5 µM
- clearance [11]: 9.97 mL/min/kg
- inhibition in vivo at 100 mg/kg (Mus musculus [12]): 88%
- INH (Cytochrome P450 2D6): > 20 µM
- Cmax [13]: 950 nM
- inhibition in vivo at 100 mg/kg (Mus musculus [14]): 87%
- IC50 [15]: > 3.5 µM
- inhibition in vivo at 100 mg/kg (Mus musculus [16]): -3%
- inhibition in vivo at 100 mg/kg (Mus musculus [17]): 85%
- Cmax [18]: 1300 nM
- inhibition in vivo at 100 mg/kg (Mus musculus [19]): 56%
- concentration at 16 h [20]: 2740 nM
- inhibition in vivo at 100 mg/kg (Mus musculus [21]): -49%
- IC50 [22]: > 3.5 µM
- IC50 [23]: > 3.5 µM
- concentration at 1 h [24]: 22000 nM
- AUC(0-inf) [25]: 3.72 µM·h
- inhibition in vivo at 100 mg/kg (Mus musculus [26]): 41%
- concentration at 4 h [27]: 35900 nM
- inhibition in vivo at 100 mg/kg (Mus musculus [28]): 6%
- concentration at 32 h [29]: 100 nM
- clearance [30]: 21.2 mL/min/kg
